# Bioassay records (PubChem BioAssay)
# Neddylation inh: cullin neddylation inhibition | TR-FRET cullin neddylation, biochemical | inhibition, % at 25 µM | actives 0.58% (n = 360,000) | AID 651699; in the data active = inhibition above about 36%
# SUMO HTRF inh: SUMOylation inhibition | actives 0.36% (n = 290,000) | HTRF SUMOylation assay, SAE1/SAE2 + UBC9, in vitro | P63279 | AID 2006 | inhibition, % at 35 µM; in the data active = inhibition above about 50%, passing the limit was not always enough
# Target sequence (P63279 whole entry, looked up): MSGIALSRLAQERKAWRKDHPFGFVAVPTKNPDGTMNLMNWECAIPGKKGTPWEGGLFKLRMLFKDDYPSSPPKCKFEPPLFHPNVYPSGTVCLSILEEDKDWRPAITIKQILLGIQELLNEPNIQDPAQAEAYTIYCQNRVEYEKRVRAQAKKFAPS
# Fh CTSL1 inh: cathepsin L1 inhibition, PFM18AAP counter-screen; recombinant F. hepatica cathepsin L1, Z-Leu-Arg-MCA fluorescence; inhibition, % at 5.96 µM; actives 0.49% (n = 300,000);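 active = inhibition above the mean of all tested compounds plus 3 SD, set per screening campaign, cut at about 17% in these data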;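 note: 0% = plate median of test compound wells and 100% = 1 µM Z-Phe-Ala-diazomethylketone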
# UCH37 DUB inh: blocks the human deubiquitinase UCH37 | AID 588478 | purified proteasome/UCH37, Ub-AMC cleavage fluorescence | actives 0.33% (n = 330,000) | inhibition, % (concentration not given with the values) | Q9Y5K5;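 active = mean inhibition over replicate wells above about 20%, limit read from the data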;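 note: 0% = compound-free wells with enzyme and 100% = wells lacking proteasome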
# Target sequence (Q9Y5K5 whole entry, looked up): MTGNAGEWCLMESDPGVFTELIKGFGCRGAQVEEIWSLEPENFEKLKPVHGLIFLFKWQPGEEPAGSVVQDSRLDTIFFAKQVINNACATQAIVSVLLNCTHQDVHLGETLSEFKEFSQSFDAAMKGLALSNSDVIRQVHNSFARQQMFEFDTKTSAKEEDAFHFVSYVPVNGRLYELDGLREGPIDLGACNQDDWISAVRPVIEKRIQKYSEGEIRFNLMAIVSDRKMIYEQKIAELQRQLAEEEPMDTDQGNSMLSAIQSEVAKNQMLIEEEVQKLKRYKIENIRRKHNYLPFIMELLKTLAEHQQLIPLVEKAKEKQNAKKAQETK
#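 system = Proteasome-associated human UCH37 deubiquitinase | amount = 0.15 nM proteasome as dispensed | medium = pH 7.4 Tris-HCl (50 mM) with ovalbumin, ATP-MgCl2, DTT | incubation = 30 min preincubation with enzyme, 25 min cleavage at room temperature | detection = AMC fluorescence 355/460 nm | read-out basis = percent inhibition | controls = no-proteasome and no-compound wells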
# UCH37 confirm: confirmation of human UCH37 deubiquitinating enzyme inhibitors | actives 27% (n = 480) | shares compounds with UCH37 DUB inh | AID 624100 | Proteasome-bound UCH37, Ub-AMC cleavage fluorescence | inhibition, % at 20 µM;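 active = average inhibition over replicates above about 50%, so the earlier screening hit is confirmed, limit read from the data; inactive = the rest, counted as false positives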;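 note: based on cleavage rate fitted by regression over a 30 min kinetic read; 0% = proteasome plus Ub-AMC and 100% = Ub-AMC without proteasome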
# Neddyl conf: cullin neddylation inhibition, confirmation; shares compounds with Neddylation inh; TR-FRET cullin neddylation biochemical assay; calls only at 25 µM; actives 13% (n = 1,800); AID 652217; in the data active = inhibition above about 40%;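 note: neddylation substrate is the cullin 1 ring ligase complex with SKP2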
# Starred values were filed as active, the others as inactive; i = inactive; ? = inconclusive; · = not tested or not shown; + = active, no number. Shown are actives, neighbours in structure and some others; about 1.4% of the full set was active somewhere.
SMILES,Neddylation inh,SUMO HTRF inh,Fh CTSL1 inh,UCH37 DUB inh,UCH37 confirm,Neddyl conf
CN(C)S(=O)(=O)c1cccc(NC(=S)Nc2cccc3cnccc23)c1,-12,99*,·,-1,·,·
C=CCN(CC=C)Cc1c(C)[nH]c2ccc(C(=O)OCC)cc2c1=O,44*,32,20*,-15,·,i
COCc1c(C(=O)N/N=C(/C)c2cccs2)nnn1-c1nonc1N,44*,-4,-3,·,·,i
CC(=O)N(C1=C(N)C(=O)c2ccccc2C1=O)C(C)C,-20,10,1,26*,20,·
Nc1nc(Br)c2c(F)cccc2c1-c1ccc(F)cc1,40*,20,6,-10,·,i
COc1ccc(-c2cc(C(=O)Nc3ccc(OC)c(OC)c3)no2)cc1,40*,10,4,-15,·,i
COc1ccccc1N(C(=O)c1snc(C(N)=O)c1N)C(C(=O)NC1CCCC1)c1ccco1 (stereo not given),43*,-15,2,-133,·,+
COc1ccc(CCNC(=O)c2ccc(Cl)cc2)cc1OC,-3,-12,8,1,·,·
Cc1ccc2cc(C=NNc3nc4ccccc4[nH]3)c(Cl)nc2c1,·,·,·,8,·,·
CC(=O)c1cccc(NC(=S)NCCC2=CCCCC2)c1,-17,-8,1,1,·,·
N#Cc1c(N2CCCC2)nc(N)c2c(N)nc(N3CCCC3)cc12,37,100*,110*,31*,1,·
Cc1ccc(SCc2c(C(=O)N/N=C/c3ccc4c(c3)OCO4)nnn2-c2nonc2N)cc1,32,-6,11,·,·,·
CC1Oc2ccccc2C=C1C=NNC(=O)c1ccccc1 (stereo not given),·,·,·,-14,·,·
Nc1ccc2c(c1)C(=O)C(=O)c1ccccc1-2,-120,?,112*,99*,101*,·
Cc1ccc(SCC(=O)NN=Cc2ccco2)cc1,·,·,·,0,·,·
CC(=NNC(=O)c1ccc([N+](=O)[O-])c(C)c1)c1ccccc1Cl,·,·,·,-1,·,·
Cn1cc(Br)c(C(=O)NN=Cc2cc3ccccc3nc2Cl)n1,·,·,·,4,·,·
Cc1ccc(C=NNC(=O)c2nnn(-c3nonc3N)c2CNc2ccccc2)cc1,·,·,·,6,·,·
O=C1CN(C(=O)COC(=O)c2ccc([N+](=O)[O-])s2)c2ccccc2N1,-32,·,·,76*,8,·
CCS(=O)(=O)Nc1ccc(C2=NN(S(=O)(=O)CC)C(c3cccs3)C2)cc1 (stereo not given),44*,12,7,-50,·,i
O=C(COC(=O)c1ccc([N+](=O)[O-])s1)NCCc1ccccc1,-16,·,·,81*,14,·
COCCn1c(=O)[nH]c2cc(C(=O)OC)ccc2c1=O,42*,33,1,-66,·,i
CC(C)(C)c1csc(NN=Cc2cccnc2)n1,·,·,·,6,·,·
CC1Cc2ccccc2N1C(=O)COC(=O)c1ccc([N+](=O)[O-])o1 (stereo not given),-77,·,·,26*,31,·
O=C(CSC1=NNC(c2ccccn2)S1)Nc1ccc(C(F)(F)F)cc1 (stereo not given),-7,-104,-2,9,·,·
SMILES,Neddylation inh,SUMO HTRF inh,Fh CTSL1 inh,UCH37 DUB inh,UCH37 confirm,Neddyl conf
COc1cc2c(cc1NC(=O)/C=C/c1cc(OC)c(OC)c(OC)c1)oc1ccccc12,46*,6,7,-15,·,i
COc1cccc(C=NNc2ccc(S(=O)(=O)Nc3ccccc3C(=O)O)cc2[N+](=O)[O-])c1O,·,·,·,10,·,·
Cc1ccc(Nc2ccc(C(=O)NCCc3ccccc3)cn2)cc1,41*,-2,4,-7,·,i
COc1cccc(C=NNC(=O)c2cnccn2)c1O,·,·,·,7,·,·
COc1ccccc1/C=C/C=Nn1c(-c2cc(-c3ccccc3)n[nH]2)n[nH]c1=S,·,·,·,3,·,·
Cc1ccc(C=NNC(=O)c2ccncc2)o1,·,·,·,18,·,·
O=C(COC(=O)c1ccc([N+](=O)[O-])s1)NC(=O)NCc1ccccc1,-8,-10,18*,67*,10,·
Cn1c(-c2ccccc2)cc(=O)c2ccccc21,4,-2,2,4,·,·
COc1ccc2oc(C(=O)OCC(=O)N3CCCC(C)C3)c(C)c2c1 (stereo not given),·,·,3,-54,·,·
O=C(NN=Cc1ccc(Br)cc1)c1cc[n+](Cc2ccccc2)cc1,·,·,·,14,·,·
COc1ccc(N(C(=O)c2ccc(Cl)cc2)C2=CC3CCC(C2)N3C)cc1 (stereo not given),0,-6,-2,42*,0,·
CN(C)S(=O)(=O)c1ccc(C(=O)Nc2nnc(-c3cccs3)o2)cc1,11,5,4,52*,3,·
CCCCN(CCCC)C1=Nc2ccccc2N/C1=C(/C#N)C(=O)OCC,40*,3,-3,-4,·,i
NNC(=O)c1oc2nc(-c3ccc(Cl)cc3)cc(-c3ccccc3)c2c1N,43*,10,·,-8,·,i
O=[N+]([O-])c1cccc(C=Nn2c(C3CCCCC3)n[nH]c2=S)c1,·,·,·,2,·,·
CCOC(=O)c1c(C)oc2c1C(=O)c1ccccc1C2=O,-55,79,13,28*,29,·
CS(=O)(=O)Nc1ccc(C2=NN(C(=O)c3ccco3)C(c3ccccc3)C2)cc1 (stereo not given),41*,18,2,-6,·,i
COc1ccc([N+](=O)[O-])cc1NC(=O)c1ccc(CN(c2ccc(C)c(C)c2)S(C)(=O)=O)cc1,-7,-2,0,47*,-2,·
N=c1c(C(=O)NCc2ccco2)cc2c(=O)n3ccccc3nc2n1Cc1ccc(Cl)cc1,55*,9,10,-59,·,i
CCOc1ccccc1N(C(=O)c1snc(C(N)=O)c1N)C(C(=O)NCCC(C)C)c1ccco1 (stereo not given),44*,11,0,-68,·,i
C=C(C)C1CCC(C)=C1CC(C)(C)C=Nn1cnnc1 (stereo not given),·,·,·,42*,58*,·
Cc1csc(=NC(=S)Nc2ccccc2)n1C,·,·,·,5,·,·
COC(=O)NN=Cc1cc(OC)c(O)c([N+](=O)[O-])c1,·,·,·,14,·,·
Cc1c(C(=O)O)cccc1-n1c(C)cc(C=NNC(=O)c2cc3ccccc3o2)c1C,·,·,·,3,·,·
CC(C)(C)OC(=O)N1CCC[C@H]1C(=O)NN=Cc1ccc2ncccc2c1,·,·,·,2,·,·
SMILES,Neddylation inh,SUMO HTRF inh,Fh CTSL1 inh,UCH37 DUB inh,UCH37 confirm,Neddyl conf
CC[n+]1c(/C=C/N(C)c2ccccc2)oc2ccc(Cl)cc21,-15,-2,5,6,·,·
COc1cccc(C(C[N+](=O)[O-])c2c(C)[nH]n(-c3ccccc3)c2=O)c1 (stereo not given),1,97*,101*,·,·,·
O=[N+]([O-])c1cc([N+](=O)[O-])c2oc(-c3ccccc3)c(Br)c2c1O,-27,36,·,27*,71*,·
COc1cc(NC(=S)NC2CC(C)(C)NC(C)(C)C2)c(OC)cc1Cl,0,6,-3,39*,6,·
CCCCCC(=O)NN=Cc1ccc([N+](=O)[O-])o1,·,·,·,11,·,·
CCCc1ccc2oc(C(=O)N3CCN(c4cnccn4)CC3)c(C)c2c1,40*,-2,1,-24,·,i
